Calls of active or inactive are those of the source. No cut-off for these calls is given here.

The test system of data set [1] is Nucleic Acid. Description: Binding affinity to DNA assessed as thermal transition of DNA relative to control. It is filed as nucleic-acid assay.
The subject of data set [2] is RAW264.7. Description: Cytotoxicity against mouse RAW264.7 cells at 5 uM. Particulars: raw264.7, 5 µM. It is filed as cell-based.
Data set [3] can be described thus: Cytotoxicity against mouse RAW264.7 cells. It is filed as cell-based. Particulars: read-out: LD50 (the source's name).
For data set [4], the system named is Mus musculus. Description: Antiinflammatory activity in mouse assessed as inhibition of TPA-induced mouse ear edema at 500 ug/ear administered 30 mins before TPA challenge measured after 7 hrs relative to untreated control. It is filed as functional, organism-based. The essentials:
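Compound (500 µg) applied to one mouse ear; 30 min later TPA (0.5 µg) applied to both ears. Edema scored after 7 h and expressed as percentage of edema. Mean ± SE, n = 6.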

The target of data set [5] is T1, DNA polymerase lambda (Homo sapiens) (UniProt Q9UGP5).
T1 sequence (whole entry): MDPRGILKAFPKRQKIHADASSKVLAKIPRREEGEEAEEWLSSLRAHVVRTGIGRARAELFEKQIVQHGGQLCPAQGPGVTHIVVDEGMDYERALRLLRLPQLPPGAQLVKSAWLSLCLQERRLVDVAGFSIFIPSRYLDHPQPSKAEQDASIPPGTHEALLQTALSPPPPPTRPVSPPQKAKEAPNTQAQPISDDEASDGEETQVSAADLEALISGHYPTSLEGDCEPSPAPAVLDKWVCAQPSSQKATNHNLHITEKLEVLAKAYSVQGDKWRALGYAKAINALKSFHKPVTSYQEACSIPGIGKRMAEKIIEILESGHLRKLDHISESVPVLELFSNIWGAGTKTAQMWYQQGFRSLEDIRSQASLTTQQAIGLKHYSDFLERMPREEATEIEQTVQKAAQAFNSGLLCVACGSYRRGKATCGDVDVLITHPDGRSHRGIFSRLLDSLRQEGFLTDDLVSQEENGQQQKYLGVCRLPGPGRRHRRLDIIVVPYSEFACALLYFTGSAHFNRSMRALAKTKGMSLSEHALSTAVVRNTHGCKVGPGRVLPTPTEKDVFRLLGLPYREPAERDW
Description: Inhibition of recombinant His-tagged human DNA polymerase lambda using poly(dA)/oligo(dT)18 (A/T = 2/1) and dTTP as the DNA template-primer and nucleotide substrate at 10 uM after 60 mins. Put shortly: (§1)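 Compound in DMSO, sonicated 30 s. Premixed 0 °C, 10 min with enzyme (0.05 units) in 50 mM Tris-HCl pH 7.5, 1 mM DTT, 50% glycerol, 0.1 mM EDTA, then added to standard reaction mixture. Template-primers: poly(dA)/oligo(dT)18 (2/1) for pols, oligo(dT)18 for TdT, poly(rA)/oligo(dT)18 for HIV-1 RT, with [3H]dTTP. 60 min at 37 °C (Taq 74 °C). Activity relative to no-inhibitor control; mean ± SE of three experiments.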

The species entered for data set [6] is Bos taurus. Description: Inhibition of calf DNA polymerase alpha using poly(dA)/oligo(dT)18 (A/T = 2/1) and dTTP as the DNA template-primer and nucleotide substrate at 10 uM after 60 mins. Put shortly: as §1
The species entered for data set [7] is Homo sapiens. Description: Inhibition of histidine-tagged human DNA polymerase gamma using poly(dA)/oligo(dT)18 (A/T = 2/1) and dTTP as the DNA template-primer and nucleotide substrate at 10 uM after 60 mins. The essentials:
as §1

In data set [8] the target is T2, DNA polymerase kappa (Homo sapiens) (UniProt Q9UBT6).
T2 sequence (whole entry): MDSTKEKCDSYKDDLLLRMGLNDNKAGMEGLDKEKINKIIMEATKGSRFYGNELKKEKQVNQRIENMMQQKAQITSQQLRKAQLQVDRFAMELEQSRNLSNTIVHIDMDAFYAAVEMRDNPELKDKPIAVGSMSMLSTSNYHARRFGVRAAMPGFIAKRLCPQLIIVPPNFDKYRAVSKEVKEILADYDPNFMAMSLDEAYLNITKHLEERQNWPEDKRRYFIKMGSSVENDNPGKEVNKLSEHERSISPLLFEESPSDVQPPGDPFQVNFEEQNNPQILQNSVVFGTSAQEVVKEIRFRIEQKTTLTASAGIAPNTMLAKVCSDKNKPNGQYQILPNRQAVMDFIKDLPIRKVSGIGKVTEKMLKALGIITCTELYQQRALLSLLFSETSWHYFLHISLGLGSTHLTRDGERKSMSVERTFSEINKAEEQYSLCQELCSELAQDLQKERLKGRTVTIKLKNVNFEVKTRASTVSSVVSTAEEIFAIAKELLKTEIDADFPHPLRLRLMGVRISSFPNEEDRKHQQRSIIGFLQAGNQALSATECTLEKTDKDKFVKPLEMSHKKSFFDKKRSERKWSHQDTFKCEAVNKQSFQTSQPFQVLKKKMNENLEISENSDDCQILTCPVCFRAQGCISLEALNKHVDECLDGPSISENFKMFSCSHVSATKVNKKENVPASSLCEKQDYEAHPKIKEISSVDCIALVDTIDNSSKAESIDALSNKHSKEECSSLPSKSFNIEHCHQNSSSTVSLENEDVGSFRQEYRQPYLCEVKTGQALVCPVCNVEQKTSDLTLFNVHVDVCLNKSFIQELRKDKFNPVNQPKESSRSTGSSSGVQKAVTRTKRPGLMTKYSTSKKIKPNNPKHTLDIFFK
Description: Inhibition of C-terminal His6-tagged human DNA polymerase kappa (amino acids 1 to 560) using poly(dA)/oligo(dT)18 (A/T = 2/1) and dTTP as the DNA template-primer and nucleotide substrate at 10 uM after 60 mins.

The species entered for data set [9] is Bos taurus. Description: Inhibition of calf DNA polymerase alpha using bovine deoxyribonuclease 1-treated DNA and dNTP as the DNA template-primer and nucleotide substrate at 10 uM after 60 mins.
The species named for data set [10] is Homo sapiens. Description: Inhibition of histidine-tagged human DNA polymerase gamma using bovine deoxyribonuclease 1-treated DNA and dNTP as the DNA template-primer and nucleotide substrate at 10 uM after 60 mins.
For data set [11], the target named is T2, DNA polymerase kappa (Homo sapiens). Description: Inhibition of C-terminal His6-tagged human DNA polymerase kappa (amino acids 1 to 560) using bovine deoxyribonuclease 1-treated DNA and dNTP as the DNA template-primer and nucleotide substrate at 10 uM after 60 mins.
For data set [12], the target named is T1, DNA polymerase lambda (Homo sapiens). Description: Inhibition of recombinant His-tagged human DNA polymerase lambda using bovine deoxyribonuclease 1-treated DNA and dNTP as the DNA template-primer and nucleotide substrate at 10 uM after 60 mins.
The test system of data set [13] is HCT-116. Description: Cytotoxicity against human HCT116 cells at 100 uM by WST-1 assay. It is filed as functional, cell-based. The essentials: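 HCT116 colon carcinoma cells (ATCC) grown in McCoy's 5A with 10% FBS, penicillin and streptomycin, 37 °C, 5% CO2. Plated at 1 × 10⁴ cells/well together with compound, which was diluted from a 10 mM DMSO stock into medium (final 0.5% DMSO). Incubated 24 h. Viability read by WST-1, expressed relative to untreated cells.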
On the technique in general: Tetrazolium dyes change colour on reduction, which living cells bring about.

The test system of data set [14] is RAW264.7. Description: Antiinflammatory activity in mouse RAW264.7 cells assessed as inhibition of LPS-induced TNFalpha secretion at 5 uM treated 30 mins before LPS challenge measured after 24 hrs by ELISA. It is filed as functional, cell-based. The essentials: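 RAW264.7 cells in MEM with 4.5 g/L glucose, 10% FCS, 5 mM L-glutamine, at 37 °C in 5% CO2. Seeded at 5 × 10⁴ cells/well and grown 24 h. Compound (final 1 and 5 µM) given 30 min before 100 ng/mL LPS. After 24 h, TNF-α in the medium measured by ELISA, relative to the no-compound value (100%). Mean ± SE, n = 4.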
On the technique in general: An ELISA detects its analyte on a solid surface through an enzyme-linked reagent.

As to `CC/C=C\C/C=C\C/C=C\C/C=C\C/C=C\CCCC(=O)Oc1cccc2c1C(=O)C=CC2=O`, the result in data set [1] was inactive. Besides, the Activity entry in [2] is reported as “Non-toxic”. The CC50 in data set [3] was greater than 10 µM. Further, in [4], the outcome was Active. The inhibition entry in data set [5], in data set [6], in data set [7], in [8], in [9] and in data set [10] was “Active” each time. Further, the inhibition result in [11] and in data set [12] was “Active” in each case.
For `O=C1C=CC(=O)c2c(O)cccc21` [JUGLONE], the result in data set [13], in data set [14] and in [4] was Active. The Activity result in [2] was “Non-toxic”. In addition, the inhibition result in data set [5], in data set [6], in [7], in data set [8], in [9] and in data set [10] was “Active” each time. For the same molecule, the inhibition entry in data set [11] and in data set [12] was “Active” throughout.
For the molecule `CCCCCCCCCCCCCCCCCC(=O)Oc1cccc2c1C(=O)C=CC2=O`, the result in [1] was inactive. Further, in data set [2], the Activity result is reported as “Non-toxic”. In [3], the CC50 was greater than 10 µM. Further, in data set [4], the result was Active. The inhibition entry in [5], in data set [6], in data set [7], in data set [8], in data set [9] and in [10] was “Active” in each case. Also, the inhibition entry in data set [11] and in data set [12] was “Active” throughout.
